CSC inhib: blocks cancer stem cells. inhibition, % at 7.5 µM. actives 1.1% (n = 300,000). cancer stem cell-like cells viability, luminescence; in the data active = inhibition above about 75%; tested in HMLE shEcad cells
HIF activator: HIF pathway transcriptional activation | activation, % at 7.5 µM (by protocol) | AID 1910 | U2OS HRE-luciferase reporter, luminescence; normalized: DMSO 0%, desferrioxamine 100% | actives 0.32% (n = 300,000);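 active = mean activation of at least 10% of the iron chelator positive control signal, with at least half of replicates also reaching 10%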
T cruzi inh: blocks replication of Trypanosoma cruzi | T. cruzi beta-gal in NIH3T3, luminescence, 90 h | inhibition, % (test concentration not listed) | actives 1.4% (n = 300,000) | AID 1885;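 active = mean inhibition across valid replicates above about 55%, limit read from the data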;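 note: signal also drops with host cell toxicity which is not excluded here; higher percent means less beta-gal luminescence so fewer parasites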
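assay system = mouse NIH/3T3 fibroblasts infected with β-gal-expressing T. cruzi Tulahuen C4 | input = 5,000 NIH/3T3 host cells per well | buffer or medium = DMEM plus 2% FBS | timing = 3 h host attachment, then at least 90 h co-culture | measured by = GalScreen luminescence, 60 min | evaluation = luminescence reflecting intracellular parasite burden, expressed as percent inhibition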
Beta cell apopt: beta cell apoptosis inhibition | protection from apoptosis, % (concentration not given with the values) | INS-1E cytokine-induced death, ATP luminescence, 48 h; percent of positive-control rescue, neutral wells zero | AID 435005 | actives 0.8% (n = 300,000);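 active = Every replicate reaches about 75%, or at least half do and their mean reaches it too, limit read from the data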;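 note: higher means more ATP so stronger rescue from cytokine killing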
PfHsp90 yeast 2: inhibits growth of yeast expressing Plasmodium falciparum Hsp90 | inhibition, % at 9.4 µM | AID 504621 | actives 0.32% (n = 310,000) | S. cerevisiae expressing PfHsp90, BacTiter-Glo ATP, 48 h; yeast lacking PDR1 and PDR3 efflux regulators;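 active = every replicate shows inhibition above about 80%, whatever the replicate mean, limit read from the data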
SKKanGAS inh: SKKanGAS growth inhibition; S. pyogenes SKKanGAS, kanamycin growth, BacTiter-Glo, 6 h; inhibition, % at 7.5 µM; actives 1.3% (n = 300,000); AID 1662;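 active = mean replicate score, as percent of positive control median, at least 50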;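 note: strain carries kanamycin resistance gene driven by streptokinase promoter and grows in 40 µg/ml kanamycin; loss of luminescence reflects streptokinase promoter inhibition or plain growth inhibition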
Hits are given with their value; – = inactive; · = no result shown. An excerpt weighted towards active compounds, which were near 3.6% of everything screened.

SMILES	CSC inhib	HIF activator	T cruzi inh	Beta cell apopt	PfHsp90 yeast 2	SKKanGAS inh
Cc1ccc(CNC(=O)CN(c2ccc(Cl)cc2)S(C)(=O)=O)cc1	–	–	–	·	–	–
O=C(Cc1ccccc1)NCC(=O)N/N=C/c1ccc([N+](=O)[O-])s1	·	–	–	–	–	–
O=C(Nc1ccc(-c2noc(-c3cccs3)n2)cc1)c1cccnc1	–	–	–	99	·	–
CCCCCCSc1cc(-c2nc3cc(C)ccn3c2NCCCC)ccc1OC	77.2	–	–	–	–	–
CC(C)C[C@H](NC(=O)c1[nH]cnc1C(=O)N[C@@H](Cc1ccccc1)C(=O)OC(C)(C)C)C(=O)OC(C)(C)C	–	–	–	–	–	82.8
CC(C)c1nnc(NC(=O)c2nc(S(=O)(=O)Cc3ccccc3)ncc2Cl)s1	·	–	–	·	–	–
O=C(O)/C=C/C(=O)c1ccc2c(c1)CCc1ccccc1-2	–	–	–	–	96.0	–
CCn1nc(C)c(NC(=O)/C=C/c2ccc(OC)c(COc3ccc(Cl)cc3Br)c2)c1C	–	–	55	·	·	–
Cc1cc(O)c(C(C)C)cc1NC(=S)Nc1cc(C(C)C)c(O)cc1C	·	·	·	·	–	·
Cc1cccc(NC(=O)c2nc[nH]c2C(=O)N[C@@H](C)C(=O)OCc2ccccc2)c1	–	–	–	–	–	–
COc1ccc(C(=O)NC(=S)NNC(=O)c2ccc(NC(=O)C(C)C)cc2)cc1	–	–	–	–	–	57
OC1(C#Cc2c(-c3ccsc3)oc3ccc(N4CCOCC4)cc23)CCCCC1	–	–	–	·	–	50
O=C(NC(=S)N1CCN(c2c(Cl)cccc2[N+](=O)[O-])CC1)c1cccs1	–	–	–	–	–	76.0
CCCCn1c2nc3ccccc3nc2c2c(=O)n(C(C)CC)cnc21 (stereo not drawn)	–	–	–	–	–	–
COc1cc(CNc2ccc(CNc3ncn[nH]3)cc2)ccc1OCc1ccccc1	90	–	–	–	–	–
FC(F)(F)c1cccc(Nc2nc(N3CCCC3)nc(N3CCCC3)n2)c1	–	–	–	–	–	75
Cc1cccc(CN2CCN(CCCc3ccccc3)CC2)c1	·	–	63	–	·	–
O=C(Nc1nnc(-c2ccc3c(c2)CCCC3)o1)C1CCCCC1	·	–	–	·	–	81
COc1ccc(/C=C2\SC(=O)N(CC(=O)N(C)C3CCS(=O)(=O)C3)C2=O)cc1 (stereo not drawn)	–	–	–	–	–	–
O=C(NNC(=O)c1cccs1)c1cccc(F)c1	–	–	–	–	–	–
COc1ccc(NC(=O)CCC(=O)N(Cc2ccc(OC)c(OC)c2)c2nccs2)cc1	–	170	–	–	–	–
COc1ccc2nc(C)cc(SCC(=O)N/N=C/c3ccc(O)cc3O)c2c1	104	22	–	77	–	–
Cc1ccc(/C=N\Nc2nc3ccc(Cl)cc3[nH]2)o1	–	13	–	–	–	–
O=C(/C=C1\NC2(CCCC2)Cc2ccccc21)C(=O)N/N=C/c1ccccc1O	·	–	–	·	–	96
Cc1ccccc1SCCNC(=O)CCc1ccccc1	–	–	–	–	·	–
SMILES	CSC inhib	HIF activator	T cruzi inh	Beta cell apopt	PfHsp90 yeast 2	SKKanGAS inh
N#CC[C@H](c1ccccc1)N1CCN(Cc2ccccc2)CCC1=O	–	–	–	–	–	–
Cc1ccc(N2CC(C(=O)Nc3c4c(nn3C(C)(C)C)CS(=O)(=O)C4)CC2=O)cc1C (stereo not drawn)	–	–	–	–	–	–
NS(=O)(=O)c1ccc(CCNC(=O)c2cnc(Cl)c(Cl)c2)cc1	–	–	–	–	–	–
COc1ccc(Br)cc1CN1CCN(C(=O)c2ccco2)CC1	–	–	–	–	–	–
O=c1cc(-c2ccc(Cl)cc2)oc(=O)[nH]1	–	–	–	–	–	–
O=C(Nc1ccc(F)c([N+](=O)[O-])c1)C(=O)c1c(O)[nH]c2ccccc12	–	–	–	–	–	–
Cc1ccc(NC(=O)c2ccc([N+](=O)[O-])o2)cc1S(=O)(=O)N1CCOCC1	–	–	–	94	–	–
COc1ccc(C(=O)N(C)c2ccccc2C(=O)NCCc2ccccc2)cc1	–	–	–	89.5	–	–
Cc1nn(C)c(C)c1NS(=O)(=O)c1ccccc1Cl	–	·	·	–	–	·
O=c1c2ccccc2oc2ccc(-c3ccc4cc[nH]c4c3)cc12	89	·	·	–	–	·
Cc1ccc(C)c(-c2nnc(NC(=O)C3=COCCO3)o2)c1	–	–	–	–	–	–
COC(=O)c1ccc(/C=C/c2c(-c3ccc(OC)cc3)oc3ccccc23)cc1	108.8	–	–	–	–	–
CCOc1ccc(/C=N/NC(=O)Cc2csc(Nc3cccc(C(F)(F)F)c3)n2)cc1	–	–	–	–	–	80
O=C(NCc1nc2ccccc2[nH]1)c1ccccc1F	–	–	–	·	·	–
O=C1Nc2ccccc2/C1=C\C(=O)c1ccccc1	–	–	–	–	–	–
O=C(NC(=S)Nc1ccc(CN2CCCCC2)cc1)c1cccc(OCc2ccccc2)c1	·	–	72.6	·	–	–
O=C(COCc1cc(-c2ccc3c(c2)OCO3)on1)N1CCN(c2cccc(C(F)(F)F)c2)CC1	119	–	–	–	–	–
COc1ccc(N2CCN(C(=O)COCc3cc(-c4ccc5c(c4)OCO5)on3)CC2)cc1	–	–	–	–	–	–
CN(CCO)c1cc(NCCCN2CCC(Cc3ccccc3)CC2)c2nonc2c1[N+](=O)[O-]	–	–	65	–	–	–
Cc1cc(C)c2nc(SCc3ccc([N+](=O)[O-])cc3)nc(C)c2c1	–	–	–	–	·	–
Cc1ccc2c(c1)C1NC(=S)NC(C)(O2)C1C(=O)Nc1ccc(Cl)cc1 (stereo not drawn)	–	51	–	–	–	–
O=C(CS(=O)c1ccc(C(F)(F)F)cc1[N+](=O)[O-])Oc1ccccc1 (stereo not drawn)	77	–	–	–	–	–
O=C(c1cc([N+](=O)[O-])cc([N+](=O)[O-])c1)N1CCN(Cc2ccc3c(c2)OCO3)CC1	–	–	66	–	–	–
O=C(CSc1nnnn1-c1ccccc1)NCC1(N2CCOCC2)CCCCC1	–	·	·	–	–	·
CC(C)CCC(CCNCc1ccccn1)c1ccc(Cl)cc1 (stereo not drawn)	–	–	–	–	–	51
Cc1[nH]n(-c2ccccc2)c(=O)c1/C=N/N(c1ccccc1)c1ccccc1	–	–	–	–	–	78
Nc1nonc1C(=O)NCCN=Cc1cc(Cc2ccccc2)cc(Br)c1O	·	–	–	–	123	52
COc1cc(OC)c(C(=O)OCC(=O)N2CCN(S(=O)(=O)c3ccc(C)cc3C)CC2)cc1OC	·	·	·	·	–	·
Cc1cc(C)cc(C(=O)Nc2ccc(NC(=O)Cc3ccccc3)cc2)c1	–	–	–	–	–	–
Cc1cccc(-n2cc(-c3ccccc3)c3c(N4CCOCC4)ncnc32)c1	105	–	–	–	–	–
